# Reference: ChEMBL document CHEMBL4007411, “Design, Synthesis, and Biological Evaluation of Coupled Bioactive Scaffolds as Potential Anticancer Agents for Dual Targeting of Dihydrofolate Reductase and Thioredoxin Reductase” (J Med Chem, 2017)
# Active and inactive are the calls of the source. The calls are words filed in the database; no cut-off is given here.
# Key:
# MCF7 = assay: Antiproliferative activity against human MCF7 cells after 72 hrs by MTT assay; assay type: functional; settings: for GI50 / LC50 (concentration killing 50% of cells present at T0): MCF7, 72 h
# Procedure, shortened: (§1)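 Cells kept in RPMI 1640 with 10% FBS, penicillin and streptomycin at 37°C and 5% CO2. Seeded at 1.0 x 10^4/well and left to adhere overnight. Serial dilutions made in medium from DMSO stocks. MTT at 400 µg/ml final for 4 h, read at T0 and after 72 h. Formazan dissolved in DMSO:glycine pH 10.5, A550. GI50 and LC50 interpolated from absorbance versus log concentration.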
# [1] = biological target: T1, Thioredoxin reductase 1, cytoplasmic (Rattus norvegicus, UniProt O89049); assay: Inhibition of […] thioredoxin reductase after 60 mins by DTNB reduction assay
# T1 sequence (O89049 whole entry): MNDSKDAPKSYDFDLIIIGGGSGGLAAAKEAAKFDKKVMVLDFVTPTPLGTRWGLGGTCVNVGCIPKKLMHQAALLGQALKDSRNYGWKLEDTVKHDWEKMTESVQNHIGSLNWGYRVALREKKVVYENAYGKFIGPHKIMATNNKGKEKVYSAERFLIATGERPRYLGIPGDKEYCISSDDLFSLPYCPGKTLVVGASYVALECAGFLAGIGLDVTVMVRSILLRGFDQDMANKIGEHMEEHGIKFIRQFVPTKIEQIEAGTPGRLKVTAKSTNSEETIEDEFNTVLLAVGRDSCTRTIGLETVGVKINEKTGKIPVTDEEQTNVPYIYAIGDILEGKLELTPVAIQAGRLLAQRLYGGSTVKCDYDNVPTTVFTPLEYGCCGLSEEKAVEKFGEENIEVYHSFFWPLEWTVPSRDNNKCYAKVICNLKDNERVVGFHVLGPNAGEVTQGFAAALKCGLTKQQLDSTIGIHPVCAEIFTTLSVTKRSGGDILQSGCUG
# Procedure, shortened: (§2)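 Rat liver TrxR at 2.1 units/ml preincubated with a range of test concentrations and 200 µM NADPH in 50 mM Tris-HCl, 1 mM EDTA, pH 7.5, at room temperature for 30 or 60 min. Equal volume of buffer with 5 mM DTNB and 200 µM NADPH then added. A412 followed over 2 min. Activity as % of vehicle Vmax; IC50 from log concentration plot.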
# [2] = biological target: T1, Thioredoxin reductase 1, cytoplasmic; assay: Inhibition of […] thioredoxin reductase after 30 mins by DTNB reduction assay; procedure, shortened: as §2
# HCT-116 [3] = assay: Antiproliferative activity against human HCT116 cells after 72 hrs by MTT assay; assay type: functional; settings: for GI50 / CC50: HCT-116, 72 h; for CC50: read-out: LC50 (the source's name); procedure, shortened: as §1
# Dihydrofolate reductase = biological target: T2, Dihydrofolate reductase (Homo sapiens, UniProt P00374); assay: Inhibition of recombinant human DHFR assessed as reduction in conversion of DHF to THF measured every 30 secs for 6 mins by UV-Vis spectrophotometric method
# T2 sequence (P00374 whole entry): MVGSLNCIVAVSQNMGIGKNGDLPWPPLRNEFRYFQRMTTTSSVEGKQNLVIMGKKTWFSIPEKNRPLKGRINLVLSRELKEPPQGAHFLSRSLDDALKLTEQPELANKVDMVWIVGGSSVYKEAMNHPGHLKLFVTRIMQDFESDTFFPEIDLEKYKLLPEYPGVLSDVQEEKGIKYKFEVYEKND
# [4] = biological target: T3, Thioredoxin reductase 1, cytoplasmic (Homo sapiens) (UniProt Q16881); assay: Inhibition of thioredoxin reductase in human HCT116 cell lysate using thioredoxin as substrate at 0.001 to 1 uM after 16 hrs by end point insulin assay method
# T3 sequence (whole entry): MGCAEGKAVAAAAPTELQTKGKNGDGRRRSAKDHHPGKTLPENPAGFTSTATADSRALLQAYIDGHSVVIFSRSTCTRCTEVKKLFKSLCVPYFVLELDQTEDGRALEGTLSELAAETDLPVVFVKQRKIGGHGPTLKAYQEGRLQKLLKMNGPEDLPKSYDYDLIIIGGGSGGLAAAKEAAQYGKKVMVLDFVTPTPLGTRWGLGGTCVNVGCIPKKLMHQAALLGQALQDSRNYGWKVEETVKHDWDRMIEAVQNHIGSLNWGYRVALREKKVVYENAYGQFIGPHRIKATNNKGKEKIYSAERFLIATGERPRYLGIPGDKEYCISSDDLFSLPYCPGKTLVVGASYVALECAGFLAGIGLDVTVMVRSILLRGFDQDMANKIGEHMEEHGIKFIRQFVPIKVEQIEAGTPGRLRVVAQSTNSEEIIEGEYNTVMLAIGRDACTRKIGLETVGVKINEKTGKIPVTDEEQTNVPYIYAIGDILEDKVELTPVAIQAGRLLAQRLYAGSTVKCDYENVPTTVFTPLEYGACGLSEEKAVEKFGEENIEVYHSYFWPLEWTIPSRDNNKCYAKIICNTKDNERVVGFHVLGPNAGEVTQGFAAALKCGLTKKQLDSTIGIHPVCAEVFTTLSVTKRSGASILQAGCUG
# [5] = biological target: T4, Dihydrofolate reductase (Homo sapiens) (UniProt P00374); assay: Inhibition of DHFR in human HCT116 cell lysate assessed as reduction in conversion of DHF to THF after 16 hrs
# T4 sequence (whole entry): T2 sequence (P00374 whole entry)
# Procedure, shortened: (§3)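 HCT116 cells treated 16 h at 0.001 to 1 µM or 40 to 70 µM, then lysed. 400 µg lysate protein in PBS with 50 µM DHF and 200 µM NADPH, with matching controls containing 1 µM methotrexate. A340 decrease followed over 15 min at room temperature. MTX-sensitive rate given as % of DMSO-treated cells. Mean of three independent experiments.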
# [6] = biological target: T3, Thioredoxin reductase 1, cytoplasmic (Homo sapiens); assay: Inhibition of thioredoxin reductase in human HCT116 cell lysate using thioredoxin as substrate at 40 to 70 uM after 16 hrs by end point insulin assay method
# Procedure, shortened: (§4)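 HCT116 cells treated 16 h at 0.001 to 1 µM or 40 to 70 µM, then lysed. Stopped with 1 mM DTNB and 240 µM NADPH in 6 M guanidine HCl and Tris pH 8.0, read at A412. Given as % of DMSO-treated cells. Mean of three experiments.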
# HCT-116 [7] = assay: Upregulation of DHFR protein levels in human HCT116 cell lysate at 40 to 70 uM after 16 hrs by Western blot analysis; assay type: functional, cell-based
# Procedure, shortened: (§5)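 HCT116 plated at 1.5 x 10^6 per 100 mm plate, grown 48 h, then treated 16 h at 40 to 70 µM. Adherent and floating cells pooled and lysed in Triton X-100 buffer with protease inhibitors. Lysates cleared and protein measured by Bradford. Equal protein run on SDS-PAGE and blotted. DHFR or TrxR detected by ECL, β-actin antibody also used. Three independent experiments.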
# HCT-116 [8] = assay: Effect on thioredoxin reductase protein levels in human HCT116 cell lysate at 40 to 70 uM after 16 hrs by Western blot analysis; assay type: cell-based; settings: hct-116, 16 h; procedure, shortened: as §5
# [9] = biological target: T4, Dihydrofolate reductase (Homo sapiens); assay: Inhibition of DHFR in human HCT116 cell lysate assessed as reduction in conversion of DHF to THF at 40 to 70 uM after 16 hrs; procedure, shortened: as §3
# [10] = biological target: T3, Thioredoxin reductase 1, cytoplasmic (Homo sapiens); assay: Inhibition of thioredoxin reductase in human HCT116 cell lysate using thioredoxin as substrate after 16 hrs by end point insulin assay method; procedure, shortened: as §4
Structure (SMILES),GI50 (MCF7) [µM],LC50 (concentration killing 50% of cells present at T0) (MCF7) [µM],IC50 ([1]; read-out: IC50) [µM],IC50 ([2]; read-out: IC50) [µM],GI50 (HCT-116 [3]) [µM],CC50 (HCT-116 [3]) [µM],IC50 (Dihydrofolate reductase) [µM],inhibition [4],inhibition [5],inhibition [6],growth inhibition (GI) (MCF7),IC50 [1],IC50 [2],growth inhibition (GI) (HCT-116 [3]),Activity (HCT-116 [7]),Activity (HCT-116 [8]),inhibition [9],inhibition [10]
CC1(C)N=C(N)N=C(N)N1OCCCCOc1ccc(/C=C/C(=O)c2ccccc2)cc1,0.141,14.8,21.1,31.6,0.026,42.9,0.004,,,,,,,,,,,
NC1=NC2(CCCC2)N(OCCCOc2ccccc2)C(N)=N1,0.077,90.8,,,0.021,> 100,0.0199,inactive,Dose-dependent effect,inactive,,,,,,,,
CC1(C)N=C(N)N=C(N)N1OCCCCOc1ccc(C(=O)/C=C/c2ccccc2)cc1,0.087,14.2,27,44.5,0.039,24,0.0034,,,,,,,,,,,
CN(Cc1cnc2nc(N)nc(N)c2n1)c1ccc(C(=O)N[C@@H](CCC(=O)O)C(=O)O)cc1 [METHOTREXATE],0.024,,,,0.015,> 100,,,,,,,,,,,,
CC1(C)N=C(N)N=C(N)N1OCCCOc1cccc(/C=C/C(=O)c2ccccc2)c1,0.013,29.8,2.8,4.1,0.011,48.2,0.0032,,,,,,,,,,,
O=C(Cc1ccccc1)Cc1ccccc1,,,,,,,,,,,inactive,Not Active,Not Active,inactive,,,,
CC1(C)N=C(N)N=C(N)N1OCCCOc1ccc(/C=C/C(=O)c2ccccc2)cc1,0.062,35.3,25.7,35.9,0.035,39,0.0064,,,,,,,,,,,
CC1(C)N=C(N)N=C(N)N1OCCCCOc1cccc(/C=C/C(=O)c2ccccc2)c1,0.086,15.5,3.8,6,0.034,34.7,0.0048,,,,,,,,,,,
CC1(C)N=C(N)N=C(N)N1OCCOc1ccc(/C=C/C(=O)c2ccccc2)cc1,0.512,47.7,21.1,29.8,0.706,81.9,0.0534,,,,,,,,,,,
Cl.NC1=NC2(CCCC2)N(OCCCCOc2cccc(C(=O)/C=C/c3ccccc3)c2)C(N)=N1,0.127,9.7,5.9,9.2,0.116,13.5,0.0026,inactive,Dose-dependent effect,,,,,,Active,Non-Toxic,Active,Dose-dependent effect
CC1(C)N=C(N)N=C(N)N1OCCCOc1cccc(C(=O)CCc2ccccc2)c1,0.036,25.9,,,0.01,34.2,0.0039,,,,,,,,,,,
CC1(C)N=C(N)N=C(N)N1OCCOc1cccc(C(=O)/C=C/c2ccccc2)c1,0.719,40.7,6.9,10.8,0.17,49.9,0.0356,,,,,,,,,,,
CC1(C)N=C(N)N=C(N)N1OCCOc1ccc(C(=O)/C=C/c2ccccc2)cc1,0.584,40.1,20.4,43.3,0.572,50.1,0.0141,,,,,,,,,,,
NC1=NC2(CCCC2)N(OCCOc2cccc(C(=O)/C=C/c3ccccc3)c2)C(N)=N1,0.77,16.1,4.6,8,0.26,24.1,0.0131,,,,,,,,,,,
CC1(C)N=C(N)N=C(N)N1OCCCOc1ccccc1,0.107,> 100,,,0.036,> 100,0.0053,inactive,Dose-dependent effect,inactive,,,,,,,,
CC1(C)N=C(N)N=C(N)N1OCCCOc1ccc(C(=O)/C=C/c2ccccc2)cc1,0.085,34,32.4,49,0.016,55.2,0.0092,,,,,,,,,,,
CC1(C)N=C(N)N=C(N)N1OCCCCOc1cccc(C(=O)/C=C/c2ccccc2)c1,0.122,11.3,6.7,11.2,0.051,30.3,0.0042,inactive,Dose-dependent effect,,,,,,,,Active,Dose-dependent effect
CC1(C)N=C(N)N=C(N)N1OCCOc1cccc(/C=C/C(=O)c2ccccc2)c1,0.623,38.8,4,5.7,0.145,52.2,0.0592,,,,,,,,,,,
CC1(C)N=C(N)N=C(N)N1OCCCOc1cccc(C(=O)/C=C/c2ccccc2)c1,0.076,20.2,8.2,10.8,0.011,42.7,0.009,inactive,Dose-dependent effect,,,,,,,,Active,Dose-dependent effect
